Laboratory results taken from ChEMBL document CHEMBL4765370, “Design, synthesis, and biological evaluation of aryl piperazines with potential as antidiabetic agents via the stimulation of glucose uptake and inhibition of NADH:ubiquinone oxidoreductase” (Eur J Med Chem, 2020).
≈ marks a conversion by molar mass, not a printed value.

Key:
[1] = AUCall in C57 Black mouse plasma at 10 mg/kg, iv; type: ADME, organism-based; design: dose 10 mg/kg
Outline: (§1)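 Male C57BL/6 mice were given a single 10 mg/kg dose either intravenously or orally. The oral and IV solutions were formulated in 10% DMSO, 10% cremaphor and 80% saline. Concentrations in plasma and in the tissues collected were determined after dosing, with n = 3 per route. Values are given as mean ± SEM.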

[2] = AUCinfinity in C57 Black mouse kidney at 10 mg/kg, iv; type: ADME, organism-based; design: route intravenous, time infinity, dose 10 mg/kg; outline: as §1
[3] = Bioavailability in C57 Black mouse at 10 mg/kg, iv or po; details: in vivo
[4] = Tmax in C57 Black mouse brain at 10 mg/kg, iv; type: ADME, organism-based
Outline: (§2)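 Male C57BL/6 mice (n = 3) dosed at 10 mg/kg by IV or oral (PO) route. Dosing solutions were formulated in 10% DMSO, 10% cremaphor and 80% saline. Compound levels were measured in plasma and tissues over time, and values are given as mean ± SEM.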

[5] = Cmax in C57 Black mouse kidney at 10 mg/kg, po; type: ADME, organism-based; design: route oral, dose 10 mg/kg; outline: as §1
[6] = AUCall in C57 Black mouse liver at 10 mg/kg, iv; type: ADME, organism-based; design: dose 10 mg/kg; outline: as §1
[7] = Volume of distribution in C57 Black mouse muscle at 10 mg/kg, iv; type: ADME, organism-based, Muscle tissue; outline: as §2
[8] = Half life in C57 Black mouse kidney at 10 mg/kg, iv; type: ADME, organism-based; outline: as §2
[9] = AUCall in C57 Black mouse kidney at 10 mg/kg, po; type: ADME, organism-based; design: dose 10 mg/kg; outline: as §1
[10] = AUClast in C57 Black mouse muscle at 10 mg/kg, iv; type: ADME, organism-based, Muscle tissue; design: time 0 - last, route intravenous, dose 10 mg/kg; outline: as §1
[11] = AUClast in C57 Black mouse liver at 10 mg/kg, po; type: ADME, organism-based; design: time 0 - last, route oral, dose 10 mg/kg; outline: as §1
[12] = Thermodynamic solubility of compound in PBS at 1 mg/ml after 24 hrs by LC-MS/MS analysis; type: physicochemical; details: read-out: Therm_solubility
Outline: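 Compound was equilibrated at 1 mg/mL and at 0.1 mg/mL in PBS containing 5% (v/v) DMSO, for 24 h at 21 °C. Samples were centrifuged at 15,000 g for 10 min and the supernatant was quantified by LC-MS/MS, n = 3.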

[13] = Half life in human microsomes at 1 uM up to 120 mins by HPLC/MS-MS analysis; type: ADME, Microsome
[14] = Tmax in C57 Black mouse kidney at 10 mg/kg, po; type: ADME, organism-based; outline: as §2
[15] = Metabolic stability in mouse hepatocytes assessed as hepatic extraction ratio at 1 uM up to 120 mins by HPLC-MS/MS analysis; type: ADME, cell-based, Hepatocyte
Outline: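 Cryopreserved hepatocytes (human or mouse) added to buffer containing compound at 1 µM; incubated at 37 °C up to 120 min, stopped with acetonitrile containing internal standard. Centrifuged supernatant analysed for parent compound by HPLC-MS/MS; n = 2. Half-life and intrinsic clearance (µL/min/10^6 cells) derived; extraction ratio reported from these.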

[16] = AUClast in C57 Black mouse spleen at 10 mg/kg, po; type: ADME, organism-based; design: time 0 - last, route oral, dose 10 mg/kg; outline: as §1
[17] = AUCinfinity in C57 Black mouse plasma at 10 mg/kg, iv; type: ADME, organism-based; design: route intravenous, time infinity, dose 10 mg/kg; details: in vivo; outline: as §1
[18] = AUCall in C57 Black mouse kidney at 10 mg/kg, iv; type: ADME, organism-based; design: dose 10 mg/kg; outline: as §1
[19] = Cmax in C57 Black mouse muscle at 10 mg/kg, iv; type: ADME, organism-based, Muscle tissue; design: route intravenous, dose 10 mg/kg; outline: as §1
[20] = Cmax in C57 Black mouse brain at 10 mg/kg, iv; type: ADME, organism-based; design: route intravenous, dose 10 mg/kg; outline: as §1
[21] = Stability in human plasma assessed as parent compound remaining at 1 uM after 2 hrs by HPC-MS/MS analysis; type: ADME, cell-free; details: read-out: Stabilty
Outline: (§3)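 Buffer containing test compound at 1 µM was mixed with human or mouse blood plasma and incubated at 37 °C for 60–120 min. Parent compound remaining gave the plasma half-life and the percentage stable at 2 h.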

[22] = Half life in human plasma at 1 uM after 60 to 120 mins by HPLC-MS/MS analysis; type: ADME, cell-free; details: time 60-120 min; outline: as §3
[23] = AUCinfinity in C57 Black mouse spleen at 10 mg/kg, iv; type: ADME, organism-based; design: time infinity, route intravenous, dose 10 mg/kg; outline: as §1
[24] = Half life in mouse microsomes at 1 uM up to 120 mins by HPLC/MS-MS analysis; type: ADME, Microsome
[25] = AUCinfinity in C57 Black mouse brain at 10 mg/kg, po; type: ADME, organism-based; design: route oral, time infinity, dose 10 mg/kg; outline: as §1
[26] = AUCinfinity in C57 Black mouse plasma at 10 mg/kg, po; type: ADME, organism-based; design: route oral, time infinity, dose 10 mg/kg; outline: as §1
[27] = Cmax in C57 Black mouse liver at 10 mg/kg, iv; type: ADME, organism-based; design: route intravenous, dose 10 mg/kg; outline: as §1
CYP3A4 = CYP3A4 (Homo sapiens, UniProt P08684); test: Inhibition of human CYP3A4 using fluorogenic substrate incubated for 60 mins in presence of NADPH by fluorescence assay relative to control; type: ADME; details: probe fluorogenic substrate
Outline: (§4)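 Baculosomes each expressing a single cDNA-derived human P450 isozyme were incubated with compound at 10 µM, a fluorogenic substrate and NADPH. Incubation was at 37 °C for at least 60 min before fluorescence was read, n = 3.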

[28] = Half life in C57 Black mouse spleen at 10 mg/kg, iv; type: ADME, organism-based; outline: as §2
[29] = Tmax in C57 Black mouse muscle at 10 mg/kg, iv; type: ADME, organism-based, Muscle tissue; outline: as §2
[30] = AUCinfinity in C57 Black mouse liver at 10 mg/kg, po; type: ADME, organism-based; design: time infinity, route oral, dose 10 mg/kg; outline: as §1
[31] = AUCall in C57 Black mouse plasma at 10 mg/kg, po; type: ADME, organism-based; design: dose 10 mg/kg; outline: as §1
[32] = Half life in C57 Black mouse brain at 10 mg/kg, po; type: ADME, organism-based; outline: as §1
[33] = Half life in C57 Black mouse plasma at 10 mg/kg, iv; type: ADME, organism-based; outline: as §2
[34] = Half life in C57 Black mouse liver at 10 mg/kg, po; type: ADME, organism-based; outline: as §2
C2C12 = test: Induction of glucose uptake in mouse C2C12 cells assessed as [3H]2-deoxyglucose uptake preincubated for 16 hrs followed by followed by [3H]2-deoxyglucose addition and measured after 10 mins by liquid scintillation counting method; type: functional
Outline: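 C2C12 mouse myoblasts were grown in high-glucose DMEM with 10% FBS. At 80% confluence they were differentiated into myotubes with 2% horse serum. Myotubes were exposed to compound (10 µM) for 16 h in medium with 0.1% horse serum, then washed with KRB pH 7.4 and given 1 µCi/mL [3H]-2-deoxyglucose for 10 min at 37 °C. After ice-cold washes and 0.1% SDS lysis, scintillation counts were normalised to BCA protein. Results are fold change vs DMSO, mean ± SEM, one-way ANOVA.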

[35] = Cmax in C57 Black mouse spleen at 10 mg/kg, iv; type: ADME, organism-based; design: route intravenous, dose 10 mg/kg; outline: as §1
[36] = Half life in C57 Black mouse muscle at 10 mg/kg, iv; type: ADME, organism-based, Muscle tissue; outline: as §2
[37] = AUClast in C57 Black mouse plasma at 10 mg/kg, iv; type: ADME, organism-based; design: route intravenous, time 0 - last, dose 10 mg/kg; outline: as §1
CYP2C9 = CYP2C9 (Homo sapiens, UniProt P11712); test: Inhibition of human CYP2C9 using fluorogenic substrate incubated for 60 mins in presence of NADPH by fluorescence assay relative to control; type: ADME; details: probe fluorogenic substrate; outline: as §4
[38] = Intrinsic clearance in mouse microsomes at 1 uM up to 120 mins by HPLC/MS-MS analysis; type: ADME, Microsome
[39] = Half life in human hepatocytes at 1 uM up to 120 mins by HPLC-MS/MS analysis; type: ADME, cell-based, Hepatocyte
[40] = Half life in C57 Black mouse spleen at 10 mg/kg, po; type: ADME, organism-based; outline: as §2

Chain of CYP3A4 (P08684 whole entry): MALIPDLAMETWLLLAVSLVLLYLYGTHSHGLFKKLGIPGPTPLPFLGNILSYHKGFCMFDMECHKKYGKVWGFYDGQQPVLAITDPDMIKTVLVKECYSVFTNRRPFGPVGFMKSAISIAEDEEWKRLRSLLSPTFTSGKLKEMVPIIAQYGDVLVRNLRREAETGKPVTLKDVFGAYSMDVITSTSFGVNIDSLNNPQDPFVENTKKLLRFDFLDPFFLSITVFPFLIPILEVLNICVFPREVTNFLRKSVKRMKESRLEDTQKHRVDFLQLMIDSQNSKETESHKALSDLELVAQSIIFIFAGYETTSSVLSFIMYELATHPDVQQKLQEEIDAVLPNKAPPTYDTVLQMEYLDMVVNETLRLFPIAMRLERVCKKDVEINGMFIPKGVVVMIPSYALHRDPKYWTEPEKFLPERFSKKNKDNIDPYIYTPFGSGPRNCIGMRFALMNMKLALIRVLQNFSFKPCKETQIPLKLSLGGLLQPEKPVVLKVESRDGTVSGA
Chain of CYP2C9 (P11712 whole entry): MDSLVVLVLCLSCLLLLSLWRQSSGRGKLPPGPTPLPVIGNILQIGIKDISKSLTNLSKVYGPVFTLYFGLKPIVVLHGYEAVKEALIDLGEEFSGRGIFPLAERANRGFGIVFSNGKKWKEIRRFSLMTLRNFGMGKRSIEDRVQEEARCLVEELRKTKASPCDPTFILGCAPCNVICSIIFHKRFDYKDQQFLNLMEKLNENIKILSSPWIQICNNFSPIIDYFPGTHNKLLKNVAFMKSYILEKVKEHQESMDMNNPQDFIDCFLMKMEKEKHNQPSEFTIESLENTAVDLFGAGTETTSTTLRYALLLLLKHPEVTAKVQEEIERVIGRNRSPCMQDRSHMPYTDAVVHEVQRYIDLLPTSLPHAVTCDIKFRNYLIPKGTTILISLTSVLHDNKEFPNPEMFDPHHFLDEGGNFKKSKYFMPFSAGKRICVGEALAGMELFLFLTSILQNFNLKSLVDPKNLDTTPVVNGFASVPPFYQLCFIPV

## O=C(CCCc1cccs1)N1CCN(c2ccc(C(F)(F)F)cc2)CC1
[1]
  AUC: 240 ng·h/mL
[2]
  AUC(0-inf): 348 ng·h/mL
[3]
  Bioavailability: 21.4%
[4]
  Tmax: 1.8 min
[5]
  Cmax: 1640 ng/mL
[6]
  AUC: 487 ng·h/mL
[7]
  Vd: 7.13 L/kg
[8]
  half-life: 45.6 min
[9]
  AUC: 1220 ng·h/mL
[10]
  AUC(0-t): 77.3 ng·h/mL
[11]
  AUC(0-t): 4050 ng·h/mL
[12]
  solubility thermodynamic at 24 h: 4 µg/mL (≈ 10.5 µM)
[13]
  half-life at 1 µM: 12 min
[14]
  Tmax: 15 min
[15]
  hepatic extraction ratio at 2 h, 1 µM: 0.48
[16]
  AUC(0-t): 1260 ng·h/mL
[17]
  AUC: 244 ng·h/mL
[18]
  AUC: 320 ng·h/mL
[19]
  Cmax: 165 ng/mL
[20]
  Cmax: 1030 ng/mL
[21]
  remaining at 2 h, 1 µM: 80%
[22]
  half-life at 1 µM: 808 min
[23]
  AUC(0-inf): 475 ng·h/mL
[24]
  half-life at 1 µM: 6 min
[25]
  AUC(0-inf): 774 ng·h/mL
[26]
  AUC(0-inf): 523 ng·h/mL
[27]
  Cmax: 1830 ng/mL
CYP3A4
  inhibition at 1 h: 80.2%
[28]
  half-life: 66 min
[29]
  Tmax: 1.8 min
[30]
  AUC(0-inf): 4090 ng·h/mL
[31]
  AUC: 520 ng·h/mL
[32]
  half-life: 27.6 min
[33]
  half-life: 27 min
[34]
  half-life: 60 min
C2C12
  fold change (FC): 2.57
[35]
  Cmax: 587 ng/mL
[36]
  half-life: 31.2 min
[37]
  AUC(0-t): 240 ng·h/mL
CYP2C9
  inhibition at 1 h: 74.2%
[38]
  microsomal CLint at 1 µM: 226 µL/min/mg
[39]
  half-life at 1 µM: 3 min
[40]
  half-life: 66 min
